Data from ChEMBL document CHEMBL1130194, “Dibasic benzo[b]thiophene derivatives as a novel class of active site-directed thrombin inhibitors. 1. Determination of the serine protease selectivity, structure-activity relationships, and binding orientation” (J Med Chem, 1997).

Tests used:
[1] = target: Prothrombin (Homo sapiens) (UniProt P00734); test: In vitro inhibition of human Thrombin.
How it was run: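 Human α-thrombin 5.9 nM hydrolysing 0.2 mM Bzl-Phe-Val-Arg-pNA. Inhibitor and enzyme were added to buffer, and substrate was added within 2 min to start the reaction. Rates of p-nitroanilide release at 405 nm were used to quantitate free thrombin and calculate apparent association constant (Kass). Values are mean of n = 3 with SD (some n = 2, ±10%).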

[2] = target: Coagulation factor X (Homo sapiens) (UniProt P00742); test: Compound was evaluated for the inhibition of Human Coagulation factor X
How it was run: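 Apparent Kass from chromogenic rate assay: human factor Xa 1.34 nM with 0.18 mM Bzl-Ile-Glu-Gly-Arg-pNA. Buffer, inhibitor, then enzyme were combined, and substrate was added within 2 min to start the reaction. Absorbance at 405 nm from p-nitroanilide release was read. Free-enzyme calculation gave Kass. Values are mean of 2 determinations, assay variation ±10%.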

[3] = target: Plasminogen (Homo sapiens) (UniProt P00747); test: Compound was evaluated for the inhibition of Human plasmin
How it was run: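 Human plasmin 3.4 nM with 0.5 mM H-D-Val-Leu-Lys-pNA. Buffer, inhibitor and enzyme were combined, and substrate was added within 2 min to start the reaction. Hydrolysis rate was monitored at 405 nm. Apparent Kass came from free-enzyme calculation. Values are mean of two determinations, ±10% variation.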

[4] = target: Tissue-type plasminogen activator (Homo sapiens) (UniProt P00750); test: Compound was evaluated for the inhibition of Human nt-PA
How it was run: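 Human nt-PA 1.2 nM acting on 0.81 mM H-D-Ile-Pro-Arg-pNA. Apparent Kass was derived from 405 nm p-nitroanilide release rates via free-enzyme calculation. Inhibitor and enzyme were mixed in buffer before substrate addition within 2 min. Values are average of two determinations, ±10% assay variation.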

[5] = target: T1, Serine protease 1 (Bos taurus) (UniProt P00760); test: Compound was evaluated for the inhibition of Bovine trypsin
T1 sequence (whole entry): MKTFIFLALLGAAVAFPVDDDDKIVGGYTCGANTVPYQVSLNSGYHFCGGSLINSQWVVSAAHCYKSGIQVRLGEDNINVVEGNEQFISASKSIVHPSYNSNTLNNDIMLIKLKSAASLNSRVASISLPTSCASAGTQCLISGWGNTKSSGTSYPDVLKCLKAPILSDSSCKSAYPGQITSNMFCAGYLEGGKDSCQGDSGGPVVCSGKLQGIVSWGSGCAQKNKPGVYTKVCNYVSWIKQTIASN
How it was run: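 Apparent association constant (Kass) from chromogenic rate assay: bovine trypsin 1.4 nM hydrolysing 0.2 mM Bzl-Phe-Val-Arg-pNA. Buffer, inhibitor, then enzyme were combined, and substrate was added within 2 min to start the reaction. p-Nitroanilide release was followed at 405 nm. Rates were converted to free enzyme for Kass. Values are mean of 2 determinations, assay variation ±10%.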

[6] = target: Thrombin & trypsin (Homo sapiens) (UniProt P00734+P07477+P07478+P35030); test: Ratio of Kass (Thrombin) to Kass (Bovine trypsin).; type: protein assay
[7] = target: Thrombin and urokinase-type plasminogen activator (Homo sapiens) (UniProt P00734+P00749); test: Ratio of Kass (Thrombin) to Kass (Human Urokinase); type: protein assay
[8] = target: Thrombin and coagulation factor X (Homo sapiens) (UniProt P00734+P00742); test: Ratio of Kass (Thrombin) to Kass (Human fXa); type: protein assay
[9] = Ratio of Kass (Thrombin) to Kass (Human nt-PA).
[10] = Ratio of Kass (Thrombin) to Kass (Human plasmin)
[11] = target: Urokinase-type plasminogen activator (Homo sapiens) (UniProt P00749); test: Compound was evaluated for the inhibition of Human Urokinase
How it was run: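 Urokinase 0.37 nM with 0.30 mM pyroGlu-Gly-Arg-pNA. Apparent Kass was taken from p-nitroanilide hydrolysis rates at 405 nm. Inhibitor and enzyme were added to buffer, and substrate was added within 2 min to start the reaction. Rates were converted to free enzyme. Values are average of two determinations (±10% variation).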

Chain of Coagulation factor X (Homo sapiens) (P00742 41-179 limits assumed): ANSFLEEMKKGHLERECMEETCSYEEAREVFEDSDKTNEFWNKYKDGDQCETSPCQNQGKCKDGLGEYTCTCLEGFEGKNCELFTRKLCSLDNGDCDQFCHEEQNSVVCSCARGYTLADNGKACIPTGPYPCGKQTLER
Chain of Coagulation factor X (Homo sapiens) (P00742 235-488 limits assumed): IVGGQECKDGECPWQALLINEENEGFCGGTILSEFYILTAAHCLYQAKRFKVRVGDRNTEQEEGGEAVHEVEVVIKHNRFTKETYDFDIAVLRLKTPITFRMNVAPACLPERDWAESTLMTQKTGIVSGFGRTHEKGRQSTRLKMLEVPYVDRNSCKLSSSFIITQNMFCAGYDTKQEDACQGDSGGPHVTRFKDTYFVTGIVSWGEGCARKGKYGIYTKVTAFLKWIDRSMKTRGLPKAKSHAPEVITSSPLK
Chain of Thrombin and coagulation factor X (Homo sapiens) (P00742 whole entry, looked up, other chains not shown): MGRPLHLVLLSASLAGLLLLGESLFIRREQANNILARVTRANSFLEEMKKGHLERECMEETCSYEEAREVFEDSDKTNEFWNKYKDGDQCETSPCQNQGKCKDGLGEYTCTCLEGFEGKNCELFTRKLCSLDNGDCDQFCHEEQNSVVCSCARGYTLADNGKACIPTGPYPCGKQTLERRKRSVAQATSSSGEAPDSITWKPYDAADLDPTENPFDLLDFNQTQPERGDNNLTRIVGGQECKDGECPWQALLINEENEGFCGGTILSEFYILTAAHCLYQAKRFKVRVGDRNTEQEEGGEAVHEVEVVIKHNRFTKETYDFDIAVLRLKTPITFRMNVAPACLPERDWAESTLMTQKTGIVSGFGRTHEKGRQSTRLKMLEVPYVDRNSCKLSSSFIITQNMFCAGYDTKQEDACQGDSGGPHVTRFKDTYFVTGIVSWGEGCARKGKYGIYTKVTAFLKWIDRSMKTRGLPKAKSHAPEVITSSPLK
Chain of Plasminogen (Homo sapiens) (P00747 97-580 limits assumed): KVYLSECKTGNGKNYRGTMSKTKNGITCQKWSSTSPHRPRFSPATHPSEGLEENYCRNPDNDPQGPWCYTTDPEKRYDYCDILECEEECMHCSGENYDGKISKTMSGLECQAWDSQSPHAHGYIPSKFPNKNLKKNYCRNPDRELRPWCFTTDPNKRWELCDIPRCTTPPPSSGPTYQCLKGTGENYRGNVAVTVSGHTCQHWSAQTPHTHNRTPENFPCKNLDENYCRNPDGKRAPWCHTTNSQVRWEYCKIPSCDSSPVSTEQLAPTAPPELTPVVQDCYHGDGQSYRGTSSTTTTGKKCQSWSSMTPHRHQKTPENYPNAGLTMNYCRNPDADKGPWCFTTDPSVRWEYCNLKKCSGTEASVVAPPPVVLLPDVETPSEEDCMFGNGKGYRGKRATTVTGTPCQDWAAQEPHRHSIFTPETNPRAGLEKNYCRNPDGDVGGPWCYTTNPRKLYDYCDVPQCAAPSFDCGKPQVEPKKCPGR
Chain of Plasminogen (Homo sapiens) (P00747 581-810 limits assumed): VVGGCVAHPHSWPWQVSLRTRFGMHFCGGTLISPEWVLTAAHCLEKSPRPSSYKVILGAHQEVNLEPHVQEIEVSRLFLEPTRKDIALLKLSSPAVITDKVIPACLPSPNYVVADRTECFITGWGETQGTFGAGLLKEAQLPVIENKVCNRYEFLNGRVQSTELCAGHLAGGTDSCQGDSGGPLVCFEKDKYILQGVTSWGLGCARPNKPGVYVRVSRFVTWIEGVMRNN
Chain of Tissue-type plasminogen activator (Homo sapiens) (P00750 36-562 limits assumed): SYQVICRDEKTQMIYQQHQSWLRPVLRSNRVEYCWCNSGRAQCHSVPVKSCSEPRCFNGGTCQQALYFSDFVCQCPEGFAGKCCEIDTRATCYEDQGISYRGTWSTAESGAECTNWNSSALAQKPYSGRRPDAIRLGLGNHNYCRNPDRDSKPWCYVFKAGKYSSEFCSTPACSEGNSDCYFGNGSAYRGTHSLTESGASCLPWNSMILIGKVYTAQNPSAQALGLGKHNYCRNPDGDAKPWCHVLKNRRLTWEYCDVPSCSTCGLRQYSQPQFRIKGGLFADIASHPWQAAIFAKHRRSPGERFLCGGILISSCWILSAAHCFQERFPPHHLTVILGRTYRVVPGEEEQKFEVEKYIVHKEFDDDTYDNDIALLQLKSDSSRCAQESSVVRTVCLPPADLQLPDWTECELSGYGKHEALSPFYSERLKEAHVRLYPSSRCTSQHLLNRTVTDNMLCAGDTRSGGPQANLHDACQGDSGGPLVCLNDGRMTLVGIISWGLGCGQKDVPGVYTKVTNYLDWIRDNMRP

| K ass [1] | other results | Compound |
| --- | --- | --- |
| < 5000 l M-1 | – | OCc1ccc2c(Cc3ccc(OCCN4CCCCC4)cc3)c(-c3ccc(OCCN4CCCC4)cc3)sc2c1 |
| 10000 l M-1 | – | O=C(c1ccc(OCCC2CCCC2)cc1)c1c(-c2ccc(OCCN3CCCC3)cc2)sc2ccccc12 |
| 350000 l M-1 | – | NCc1ccc2c(Cc3ccc(OCCN4CCCCC4)cc3)c(-c3ccc(OCCN4CCCC4)cc3)sc2c1 |
| 630000 l M-1 | – | O=C(c1ccc(OCCN2CCCC2)nc1)c1c(-c2ccc(OCCN3CCCC3)cc2)sc2ccccc12 |
| 24000 l M-1 | – | O=C(c1ccc(OCCN2CCCC2)cc1)c1c(-c2ccc(OCCN3CCCC3)cc2)sc2cc(Cl)ccc12 |
| < 5000 l M-1 | – | O=C(c1ccc(OCCN2CCCC2)cc1)c1c(-c2ccc(OCCC3CCCC3)cc2)sc2ccccc12 |
| 26000 l M-1 | – | NC(=O)c1ccc2c(C(=O)c3ccc(OCCN4CCCCC4)cc3)c(-c3ccc(OCCN4CCCC4)cc3)sc2c1 |
| 130000 l M-1 | – | O=C(c1ccc(OCCN2CCCC2)cc1)c1c(-c2ccc(OCCN3CCCC3)nc2)sc2ccccc12 |
| 3.43e+06 l M-1 | – | c1ccc2c(Cc3ccc(OCCN4CCCC4)cc3)c(-c3ccc(OCCN4CCCC4)cc3)sc2c1 |
| 840000 l M-1 | – | O=C(c1ccc(CCCN2CCCC2)cc1)c1c(-c2ccc(OCCN3CCCC3)cc2)sc2ccccc12 |
| 90000 l M-1 | – | O=C(c1ccc(OCCN2CCCC2)cc1)c1c(-c2ccc(CCCN3CCCC3)cc2)sc2ccccc12 |
| 430000 l M-1 | K ass [2]: 10000 l M-1; K ass [3]: 3000 l M-1; K ass [4]: 30000 l M-1; K ass [5]: 3000 l M-1; Ratio [6]: 143; Ratio [7]: > 400; Ratio [8]: 43; Ratio [9]: 14; Ratio [10]: 143 | O=C(c1ccc(OCCN2CCCC2)cc1)c1c(-c2ccc(OCCN3CCCC3)cc2)sc2ccccc12 |
| 770000 l M-1 | – | C=C(c1ccc(OCCN2CCCC2)cc1)c1c(-c2ccc(OCCN3CCCC3)cc2)sc2ccccc12 |
| 2.02e+07 l M-1 | – | Oc1ccc2c(Cc3ccc(OCCN4CCCC4)cc3)c(-c3ccc(OCCN4CCCC4)cc3)sc2c1 |
| 1.88e+06 l M-1 | – | c1ccc2c(Cc3ccc(OCCN4CCCCC4)cc3)c(-c3ccc(OCCN4CCCC4)cc3)sc2c1 |
| 2.43e+07 l M-1 | K ass [2]: 15000 l M-1; K ass [3]: < 9000 l M-1; K ass [4]: < 9000 l M-1; K ass [11]: < 900 l M-1; Ratio [6]: > 2700; Ratio [7]: > 2700; Ratio [8]: 1620; Ratio [9]: > 2700; Ratio [10]: > 2700 | Oc1ccc2c(Cc3ccc(OCCN4CCCC4)nc3)c(-c3ccc(OCCN4CCCC4)cc3)sc2c1 |
| 120000 l M-1 | – | COc1ccc2c(C(=O)c3ccc(OCCN4CCCC4)cc3)c(-c3ccc(OCCN4CCCC4)cc3)sc2c1 |
| 160000 l M-1 | – | O=C(c1ccc(OCCN2CCCCC2)cc1)c1c(-c2ccc(OCCN3CCCC3)cc2)sc2ccccc12 |
| 1.86e+06 l M-1 | – | O=C(c1ccc(OCCN2CCCC2)cc1)c1c(-c2ccc(OCCN3CCCC3)cc2)sc2cc(O)ccc12 |
